Data from ChEMBL document CHEMBL1122780, “Trequinsin, a potent new antihypertensive vasodilator in the series of 2-(arylimino)-3-alkyl-9,10-dimethoxy-3,4,6,7-tetrahydro-2H-py rim ido [6,1-a]isoquinolin-4-ones” (J Med Chem, 1984).

Key:
Rattus norvegicus [1] = assay: Difference in systolic blood pressure of SH rats observed prior to the first application and 2 hr after the fifth application at the oral dose of 5 mg/kg was expressed as Delta BP; format: functional, Artery
Outline: (§1)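 Male spontaneously hypertensive rats (Wistar–Okamoto, 250–300 g, 12–16 weeks), conscious. Dosed orally once daily for 5 days in 0.9% NaCl or 0.5% carboxymethylcellulose (10 mL/kg); vehicle control group. Rats warmed at 37–38 °C for 10 min, then systolic pressure taken by tail-cuff (piezoelectric pulse detection). ΔBP = pre-first-dose minus 2 h after fifth dose; mean ± SEM, six animals.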

[2] = Compound was tested for toxicity in mice after intraperitoneal administration; format: organism-based; conditions: mouse, in vivo, ip
Outline: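 Mice (18–22 g), either sex. Compound dissolved in distilled water or suspended in 0.5% (carboxymethyl)cellulose and given ip at 10, 30, 100, 300 and 1000 mg/kg, 1 mL/100 g body weight. Animals observed for 48 h; approximate LD50 calculated by the Campbell and Richter method.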

Felis catus [3] = assay: Blood pressure lowering activity in anesthetized cats after intravenous administration of […] of compound; format: functional
Felis catus [4] = assay: Dose estimated to produce 25 mm Hg fall in mean systemic blood pressure of anesthetized cat at 10 min after administration; format: functional
Rattus norvegicus [5] = assay: Delta BP refers to difference in systolic blood pressure of SH rats observed prior to the first application and 2 hr after the fifth application at the oral dose of 3 mg/kg; format: functional, Artery; outline: as §1
Rattus norvegicus [6] = assay: Difference in systolic blood pressure of SH rats observed prior to the first application and 2 hr after the fifth application at the oral dose of 10 mg/kg was expressed as Delta BP; format: functional, Artery; outline: as §1
Felis catus [7] = assay: Dose estimated to produce a fall in mean blood pressure of anesthetized cat at 10 min after administration; format: functional
Outline: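 Cats (2.5–4.0 kg, either sex), ether induction, chloralose 70 mg/kg iv maintenance. Compound in distilled water or propylene glycol given via femoral vein at 0.01–10 mg/kg. Fall in mean arterial pressure read 10 min post-dose; ED25 (dose for 25 mmHg fall) calculated from log dose–response curve.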

Rattus norvegicus [8] = species on record: Rattus norvegicus; assay: Delta BP refers to difference in systolic blood pressure of SH rats; format: functional, Artery; outline: as §1
Rattus norvegicus [9] = species on record: Rattus norvegicus; assay: Evaluated for antihypertensive activity in hypertensive(SH) rat
Rattus norvegicus [10] = assay: Difference in systolic blood pressure of SH rats observed prior to the first application and 2 hr after the fifth application at the oral dose of 25 mg/kg was expressed as Delta BP; format: functional, Artery; outline: as §1
Oryctolagus cuniculus [11] = assay: Hypotensive activity of compound was evaluated by measuring fall in blood pressure in rabbits after administering 25 ug/kg intravenously; format: functional
Outline: (§2)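 Anesthetized rabbits. Dosing by femoral vein catheter at 10, 25 or 50 µg/kg. Records initial BP, maximal fall in mean arterial pressure, percent hypotension and duration of hypotension. Mean ± SEM, 6–7 experiments per dose.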

Felis catus [12] = assay: Hypotensive activity of compound was evaluated by measuring fall in blood pressure in cats after administering 50 ug/kg intravenously; format: functional
Outline: (§3)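 Cats (2.5–4.0 kg, either sex) under ether, maintained on chloralose 70 mg/kg iv. Dosing by femoral vein catheter at 10, 25 or 50 µg/kg. Records initial BP, peak fall in mean arterial pressure, percent hypotension and response duration. Mean ± SEM, five experiments per dose.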

Oryctolagus cuniculus [13] = assay: Percent hypotension was determined in rabbits after administering 50 ug/kg intravenously; format: functional; outline: as §2
Canis familiaris [14] = assay: Hypotensive activity of compound was evaluated by measuring initial blood pressure in dogs after administering 100 ug/kg intravenously; format: functional, Canis lupus familiaris
Outline: (§4)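 Mongrel dogs (10–16 kg, either sex) anesthetized with pentobarbitone sodium 35 mg/kg iv. Dosing by femoral vein catheter at 25, 50 or 100 µg/kg. Records initial BP, maximal fall in mean arterial pressure, percent hypotension and duration. Mean ± SEM, 3–8 experiments per dose.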

Canis familiaris [15] = assay: Hypotensive activity of compound was evaluated by measuring initial blood pressure in dogs after administering 25 ug/kg intravenously; format: functional, Canis lupus familiaris; outline: as §4
Oryctolagus cuniculus [16] = assay: Percent hypotension was determined in rabbits after administering 10 ug/kg intravenously; format: functional; outline: as §2
Felis catus [17] = assay: Percent hypotension was determined in cats after administering 10 ug/kg intravenously; format: functional; outline: as §3
Canis familiaris [18] = assay: Percent hypotension was determined in dogs after administering 50 ug/kg intravenously; format: functional, Canis lupus familiaris; outline: as §4
Canis familiaris [19] = assay: Hypotensive activity of compound was evaluated by measuring fall in blood pressure in dogs after administering 50 ug/kg intravenously; format: functional, Canis lupus familiaris; outline: as §4
Felis catus [20] = assay: Duration for hypotensive action in cats after administering 50 ug/kg intravenously; format: functional; outline: as §3
Canis familiaris [21] = assay: Percent hypotension was determined in dogs after administering 100 ug/kg intravenously; format: functional, Canis lupus familiaris; outline: as §4
Canis familiaris [22] = assay: Duration for hypotensive action in dogs after administering 50 ug/kg intravenously; format: functional, Canis lupus familiaris; outline: as §4
Felis catus [23] = assay: Hypotensive activity of compound was evaluated by measuring fall in blood pressure in cats after administering 10 ug/kg intravenously; format: functional; outline: as §3
Felis catus [24] = assay: Hypotensive activity of compound was evaluated by measuring initial blood pressure in cats after administering 10 ug/kg intravenously; format: functional; outline: as §3
Oryctolagus cuniculus [25] = assay: Hypotensive activity of compound was evaluated by measuring fall in blood pressure in rabbits after administering 50 ug/kg intravenously; format: functional; outline: as §2
Felis catus [26] = assay: Hypotensive activity of compound was evaluated by measuring initial blood pressure in cats after administering 25 ug/kg intravenously; format: functional; outline: as §3
Felis catus [27] = assay: Hypotensive activity of compound was evaluated by measuring fall in blood pressure in cats after administering 25 ug/kg intravenously; format: functional; outline: as §3
Canis familiaris [28] = assay: Percent hypotension was determined in dogs after administering 25 ug/kg intravenously; format: functional, Canis lupus familiaris; outline: as §4
Oryctolagus cuniculus [29] = assay: Duration for hypotensive action in rabbits after administering 50 ug/kg intravenously; format: functional; outline: as §2
Felis catus [30] = assay: Duration for hypotensive action in cats after administering 25 ug/kg intravenously; format: functional; outline: as §3
Oryctolagus cuniculus [31] = assay: Duration for hypotensive action in rabbits after administering 25 ug/kg intravenously; format: functional; outline: as §2
Felis catus [32] = assay: Duration for hypotensive action in cats after administering 10 ug/kg intravenously; format: functional; outline: as §3
Oryctolagus cuniculus [33] = assay: Hypotensive activity of compound was evaluated by measuring fall in blood pressure in rabbits after administering 10 ug/kg intravenously; format: functional; outline: as §2
Oryctolagus cuniculus [34] = assay: Duration for hypotensive action in rabbits after administering 10 ug/kg intravenously; format: functional; outline: as §2
Felis catus [35] = assay: Percent hypotension was determined in cats after administering 25 ug/kg intravenously; format: functional; outline: as §3
Canis familiaris [36] = assay: Duration for hypotensive action in dogs after administering 25 ug/kg intravenously; format: functional, Canis lupus familiaris; outline: as §4
Oryctolagus cuniculus [37] = assay: Hypotensive activity of compound was evaluated by measuring initial blood pressure in rabbits after administering 10 ug/kg intravenously; format: functional; outline: as §2
Canis familiaris [38] = assay: Hypotensive activity of compound was evaluated by measuring initial blood pressure in dogs after administering 50 ug/kg intravenously; format: functional, Canis lupus familiaris; outline: as §4
Felis catus [39] = assay: Hypotensive activity of compound was evaluated by measuring initial blood pressure in cats after administering 50 ug/kg intravenously; format: functional; outline: as §3
Felis catus [40] = assay: Percent hypotension was determined in cats after administering 50 ug/kg intravenously; format: functional; outline: as §3
Canis familiaris [41] = assay: Duration for hypotensive action in dogs after administering 100 ug/kg intravenously; format: functional, Canis lupus familiaris; outline: as §4
Canis familiaris [42] = assay: Hypotensive activity of compound was evaluated by measuring fall in blood pressure in dogs after administering 25 ug/kg intravenously; format: functional, Canis lupus familiaris; outline: as §4
Oryctolagus cuniculus [43] = assay: Hypotensive activity of compound was evaluated by measuring initial blood pressure in rabbits after administering 25 ug/kg intravenously; format: functional; outline: as §2
Oryctolagus cuniculus [44] = assay: Hypotensive activity of compound was evaluated by measuring initial blood pressure in rabbits after administering 50 ug/kg intravenously; format: functional; outline: as §2
Canis familiaris [45] = assay: Hypotensive activity of compound was evaluated by measuring fall in blood pressure in dogs after administering 100 ug/kg intravenously; format: functional, Canis lupus familiaris; outline: as §4
Oryctolagus cuniculus [46] = assay: Percent hypotension was determined in rabbits after administering 25 ug/kg intravenously; format: functional; outline: as §2

## CCn1c(=Nc2c(C)cc(C)cc2C)cc2n(c1=O)CCc1cc(OC)c(OC)cc1-2.Cl
Rattus norvegicus [1]
  Delta blood pressure: -20 mmHg
[2]
  LD50: 65 mg/kg
Felis catus [3]
  ED25: 0.025 mg/kg
Felis catus [4]
  ED25: 0.1 mg/kg

## COc1cc2c(cc1OC)-c1cc(N(C)c3c(C)cc(C)cc3C)nc(=O)n1CC2.Cl
Rattus norvegicus [1]
  Delta blood pressure: -45 mmHg
[2]
  LD50: 27 mg/kg
Felis catus [3]
  ED25: 0.03 mg/kg
Felis catus [4]
  ED25: 0.03 mg/kg

## COc1cc2c(cc1OC)-c1cc(Nc3c(C)cc(C)cc3C)nc(=O)n1CC2.Cl
Rattus norvegicus [1]
  Delta blood pressure: -37 mmHg
[2]
  LD50: 82.5 mg/kg
Felis catus [3]
  ED25: 0.2 mg/kg
Felis catus [4]
  ED25: 0.2 mg/kg

## COc1cc2c(cc1OC)-c1cc(=Nc3c(C)cc(C)cc3C)n(CP(C)(C)=O)c(=O)n1CC2.Cl
Rattus norvegicus [1]
  Delta blood pressure: -33 mmHg
[2]
  LD50: 65 mg/kg
Felis catus [3]
  ED25: 0.5 mg/kg
Felis catus [4]
  ED25: 0.1 mg/kg

## CCN(c1cc2n(c(=O)n1)CCc1cc(OC)c(OC)cc1-2)c1c(C)cc(C)cc1C
[2]
  LD50: 65 mg/kg
Rattus norvegicus [5]
  Delta blood pressure: -13 mmHg
Felis catus [3]
  ED25: 0.1 mg/kg
Felis catus [4]
  ED25: 0.025 mg/kg

## COc1cc2c(cc1OC)-c1cc(=Nc3c(C)cc(C)cc3C)n(C(C)C)c(=O)n1CC2
Rattus norvegicus [6]
  Delta blood pressure: -34 mmHg
Felis catus [4]
  ED25: 0.1 mg/kg

## COc1cc2c(cc1OC)-c1cc(N(C(C)=O)c3c(C)cc(C)cc3C)nc(=O)n1CC2
[2]
  LD50: 825 mg/kg
Rattus norvegicus [6]
  Delta blood pressure: -24 mmHg
Felis catus [3]
  ED25: 0.25 mg/kg
Felis catus [4]
  ED25: 0.25 mg/kg

## COc1cc2c(cc1OC)-c1cc(=Nc3c(F)cccc3F)n(C)c(=O)n1CC2
Rattus norvegicus [6]
  Delta blood pressure: 0 mmHg
Felis catus [4]
  ED25: 0.5 mg/kg

## COc1cc2c(cc1OC)-c1cc(N(C)c3c(F)cccc3F)nc(=O)n1CC2
Felis catus [7]
  ED25: 0.03 mg/kg
Rattus norvegicus [8]
  Delta blood pressure: 0 mmHg
Rattus norvegicus [9]
  Antihypertensive activity: 10 mg/kg
Felis catus [4]
  ED25: 6 mg/kg
Rattus norvegicus [10]
  Delta blood pressure: 0 mmHg

## Nc1cc(N2CCCCC2)nc(N)[n+]1[O-] [MINOXIDIL]
Rattus norvegicus [1]
  Delta blood pressure: -51.2 mmHg
Felis catus [4]
  ED25: 1.2 mg/kg

## COc1cc2c(cc1OC)-c1c/c(=N\c3c(C)cc(C)cc3C)n(C)c(=O)n1CC2.Cl [TREQUINSIN HYDROCHLORIDE]
Oryctolagus cuniculus [11]
  BP: 26.4 mmHg
Felis catus [12]
  BP: 34.2 mmHg
Oryctolagus cuniculus [13]
  Hypotension: 28.5%
Canis familiaris [14]
  BP: 168.3 mmHg
Canis familiaris [15]
  BP: 168.8 mmHg
Oryctolagus cuniculus [16]
  Hypotension: 18.6%
Felis catus [17]
  Hypotension: 16.8%
Canis familiaris [18]
  Hypotension: 25.4%
Canis familiaris [19]
  BP: 40.8 mmHg
Rattus norvegicus [1]
  Delta blood pressure: -41 mmHg
Felis catus [20]
  Duration: 82.5 min
[2]
  LD50: 150 mg/kg
Canis familiaris [21]
  Hypotension: 33.7%
Canis familiaris [22]
  Duration: 98.3 min
Felis catus [23]
  BP: 17 mmHg
Felis catus [24]
  BP: 110 mmHg
Oryctolagus cuniculus [25]
  BP: 24.2 mmHg
Felis catus [26]
  BP: 116 mmHg
Felis catus [27]
  BP: 25.8 mmHg
Canis familiaris [28]
  Hypotension: 22.9%
Oryctolagus cuniculus [29]
  Duration: 70 min
Felis catus [30]
  Duration: 45 min
Oryctolagus cuniculus [31]
  Duration: 57.8 min
Felis catus [32]
  Duration: 16 min
Oryctolagus cuniculus [33]
  BP: 17.4 mmHg
Oryctolagus cuniculus [34]
  Duration: 20.7 min
Felis catus [35]
  Hypotension: 23.4%
Felis catus [3]
  ED25: 0.025 mg/kg
Canis familiaris [36]
  Duration: 50 min
Oryctolagus cuniculus [37]
  BP: 93.8 mmHg
Canis familiaris [38]
  BP: 163.3 mmHg
Felis catus [39]
  BP: 125 mmHg
Felis catus [40]
  Hypotension: 28.6%
Canis familiaris [41]
  Duration: 140 min
Felis catus [4]
  ED25: 0.025 mg/kg
Canis familiaris [42]
  BP: 37.5 mmHg
Oryctolagus cuniculus [43]
  BP: 89.6 mmHg
Oryctolagus cuniculus [44]
  BP: 84.2 mmHg
Canis familiaris [45]
  BP: 56.1 mmHg
Oryctolagus cuniculus [46]
  Hypotension: 29.9%
